One data set is described as follows: Solubility in water. It counts as physicochemical. The settings on record: qualitative statement.
Data set [1] can be described thus: Molar absorption coefficient. It counts as physicochemical. In short, it runs like this:
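Test cross-linker concentration fixed by 1H NMR in DMSO-d6 with a known concentration of 1,2-dichloroethane, comparing the DCE methylene signal with the cross-linker α-methylene signal. The NMR solution was then diluted in DMSO or in 10 mM phosphate buffer pH 7.0, and UV-Vis spectra were recorded to calculate the molar absorption coefficient.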

For data set [2] the following is noted: cited from earlier work.

Like-named read-outs stand apart in the source and are kept apart here.

With `CC(=O)Nc1ccc(N=Nc2ccc(-c3ccc(N=Nc4ccc(NC(C)=O)cc4)cc3)cc2)cc1` [BPDB(r), 4,4’-bis(4-acetamidophenyl)diazenylbiphenyl], the solubility in water result in “Solubility in water” is “not soluble in water”. Consider `O=C(CCl)Nc1ccc(N=Nc2ccc(-c3ccc(N=Nc4ccc(NC(=O)CCl)cc4)cc3)cc2)cc1` [BPDB, 4,4’-bis(4-(2-chloroacetamido)phenyl)diazenylbiphenyl], for which the molar absorption coefficient in data set [1] (at 400 nm in DMSO) is 60,000 M^-1cm^-1.

On to `O=C(CCl)Nc1ccc(N=Nc2ccc(-c3ccc(N=Nc4ccc(NC(=O)CCl)cc4)cc3S(=O)(=O)O)c(S(=O)(=O)O)c2)cc1` [BPDBS, 4,4’-bis(4-(2-chloroacetamido)phenyl)diazenylbiphenyl-2,2’-disulfonate], for which the solubility in water result in the data set “Solubility in water” was “water-soluble”. The molar absorption coefficient in data set [1] (at 360 nm in sodium phosphate buffer, pH 7.0) is recorded as 45,000 M^-1cm^-1; in data set [1] (at 380 nm in DMSO), 52,000 M^-1cm^-1. On to `O=C(CCl)Nc1ccc(N=Nc2ccc(NC(=O)CCl)c(S(=O)(=O)O)c2)cc1S(=O)(=O)O` [BSBCA, 3,3’-bis(sulfonato)-4,4’-bis(chloroacetamide)azobenzene], for which, in data set [2], the molar absorption coefficient was 27,000 M^-1 cm^-1.

The record behind these values is paper PMC3517121 (Chembiochem : a European journal of chemical biology, 2011).
